This is a sample that favours compounds with a hit; in the whole collection about 1.5% have one here.
LANA-H2B inh = blocks KSHV LANA binding to histone H2A/H2B; AID 2629; cell-free LANA-H2A/H2B peptide, fluorescence polarization; inhibition, % (concentration not given with the values); 320,000 compounds, 0.6% hits; in the data active means inhibition mostly above about 10%, no sharp cut-off; inactive means mostly below about 6.7%
Keap1-Nrf2 PPI = disrupts human Keap1 binding to Nrf2 peptide; inhibition, % at 9.4 µM; Q14145; Keap1 Kelch-Nrf2 peptide fluorescence polarization, 1536-well; 340,000 compounds, 0.15% hits; AID 504523; in the data active means inhibition above about 12%;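 further: human Keap1 Kelch domain with fluorescein labeled Nrf2 9mer peptide probe; 0% = neutral control wells and 100% = peptide positive control; higher means more block of Keap1 binding to Nrf2 peptide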
CAL PDZ FP-1 = human CAL PDZ-peptide interaction inhibition. purified CAL PDZ, TMR-peptide fluorescence polarization, 1 h. AID 504414. 330,000 compounds, 0.02% hits. Q9HD26. inhibition, % at 20 µM;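 active means highest replicate inhibition of at least 40%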;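 further: plate controls were DMSO neutral control wells for no effect and unlabeled competitor peptide control wells for full effect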
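Assay system – tagged CAL PDZ protein CerCALP, purified · Timing – 1 h at RT · Compound – single point, 20 µM · Measured by – fluorescence polarization from S- and P-plane intensities, G-factor corrected · Evaluation – inhibition from polarization loss · Probe or stimulus – TMR reporter peptide T*-PRC34 · Buffer or medium – pH 7.4 phosphate-saline buffer, reducing agent, detergent, IgG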
CaV13 ICDI inh = Disruptors of the CACNA1D IQ motif to Ca2+-dependent inactivation inhibitor domain association, primary screening, Förster resonance energy transfer in intact living …; HEK cells, CFP/YFP FRET ICDI-IQ, plate reader, 10 min; percent FRET-ratio fall versus neutral wells; inhibition, % at 12.3 µM; 340,000 compounds, 0.098% hits; AID 743397;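 active means mean replicate inhibition of at least 30% and at least 1% of replicates passing that level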;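 further: 0% = median of the neutral control wells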
CAL PDZ FP-2 = blocks peptide binding to the human CAL PDZ domain | purified CAL PDZ, TMR-peptide fluorescence polarization, 1 h | 300,000 compounds, 0.92% hits | inhibition, % at 24.9 µM | AID 602252;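 active means mean inhibition of at least 30% with at least half of replicates also reaching 30%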;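 further: 0% = DMSO neutral control and 100% = excess unlabeled competitor peptide PRC23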
LANA DNA inh = KSHV C-LANA DNA binding inhibition | MBP-C-LANA/FAM-LBS DNA binding, fluorescence polarization | inhibition, % at 9 µM | 340,000 compounds, 0.078% hits;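 active means highest replicate inhibition at or above 60% at 9 µM, even if other replicates fall short; inactive means all replicates below 60% inhibition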;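 further: 0% = neutral control wells and 100% = 4 µM acridine orange control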
Numbers without * were called inactive.

Results for CCOc1cccc(C=NNC(=O)C(=O)Nc2cccc(C(F)(F)F)c2)c1O ?
CaV13 ICDI inh: -13

Results for C=C1CCN(C(CC(C)C)C(=O)OC)S(=O)(=O)c2ccccc21 (centres undefined) ?
LANA-H2B inh: -2; Keap1-Nrf2 PPI: -9; CAL PDZ FP-1: 0; CaV13 ICDI inh: -10; CAL PDZ FP-2: 0; LANA DNA inh: -1

What do the screens show for `O=C(CCOc1ccccc1)NCC(c1ccco1)N1CCCCC1` (centres undefined)?
LANA-H2B inh: 7.9*; Keap1-Nrf2 PPI: -3; CAL PDZ FP-1: 0; CaV13 ICDI inh: -4; CAL PDZ FP-2: 0; LANA DNA inh: 1

How did COC(=O)C1=C(C)N(C)C(=NCc2ccccc2)NC1c1ccccc1C(F)(F)F (centres undefined) do in these assays?
CaV13 ICDI inh: -4

How did COc1ccc(CN2CCC(Oc3ccc(C(=O)N4CCCC4)cc3)CC2)c(F)c1 do in these assays?
LANA-H2B inh: -1; Keap1-Nrf2 PPI: 1; CAL PDZ FP-1: 0; CaV13 ICDI inh: -6; CAL PDZ FP-2: 128*; LANA DNA inh: 1

How did CN(c1ccccc1)S(=O)(=O)c1cccc(NC(=O)CCNC(=O)c2ccccc2)c1 do in these assays?
LANA-H2B inh: 4; Keap1-Nrf2 PPI: 0; CAL PDZ FP-1: -1; CaV13 ICDI inh: -3; CAL PDZ FP-2: 7; LANA DNA inh: 14

What do the screens show for `CC1CCC(C(C)C)C(OC(=O)Cn2c(-c3ccccc3)[n+](C)c3ccccc32)C1` (centres undefined)?
LANA-H2B inh: 172*; Keap1-Nrf2 PPI: 0; CAL PDZ FP-1: -3; CaV13 ICDI inh: -3; CAL PDZ FP-2: -3; LANA DNA inh: 1

Results for Cc1c(NC(=O)CN2C(=O)c3cccc4cccc2c34)c(=O)n(-c2ccccc2)n1C ?
LANA-H2B inh: 18*; Keap1-Nrf2 PPI: -4; CAL PDZ FP-1: -5; CaV13 ICDI inh: -4; CAL PDZ FP-2: -2; LANA DNA inh: 0

What do the screens show for `Cc1ccc(CNC(=O)C2CCC(=O)N(CCc3cccc(F)c3)C2)s1` (centres undefined)?
Keap1-Nrf2 PPI: 2; CAL PDZ FP-1: 0; CaV13 ICDI inh: -5; CAL PDZ FP-2: -2; LANA DNA inh: 1

What do the screens show for `O=C(Nc1ccc(Cl)cc1)OCC12COCN1COC2`?
CaV13 ICDI inh: -3

What do the screens show for `CS(=O)(=O)c1ccc(C(=O)NC2CCCc3ccccc32)cc1` (centres undefined)?
LANA-H2B inh: 8; Keap1-Nrf2 PPI: 0; CAL PDZ FP-1: 0; CAL PDZ FP-2: 58*; LANA DNA inh: -1

Results for Cc1ccc(-c2nnc(SCC(N)=O)n2C)cc1 ?
LANA-H2B inh: -8; Keap1-Nrf2 PPI: -3; CAL PDZ FP-1: 0; CaV13 ICDI inh: -8; CAL PDZ FP-2: -2; LANA DNA inh: -3

What do the screens show for `Cc1cccc(C(=O)NCC(=O)OCC(=O)c2cc(C)n(CC3CCCO3)c2C)c1` (centres undefined)?
LANA-H2B inh: 5; Keap1-Nrf2 PPI: -3; CAL PDZ FP-1: 0; CaV13 ICDI inh: 2; CAL PDZ FP-2: 89*; LANA DNA inh: 0

How did NC(=S)NC1CC2CC1C1C=CCC21 (centres undefined) do in these assays?
LANA-H2B inh: 0; Keap1-Nrf2 PPI: -5; CAL PDZ FP-1: 0; CaV13 ICDI inh: 12; CAL PDZ FP-2: -4; LANA DNA inh: -1

What do the screens show for `COC(=O)[C@@]12C[C@@H](CC(=O)N3CCC(c4ccccc4)CC3)C(=O)N(CCc3ccc(OC)c(OC)c3)C1=CCC(C)(C)C2`?
CaV13 ICDI inh: -8

Results for CN(CC1COc2ccccc2O1)C(=O)c1cc(COc2c(F)cccc2F)on1 (centres undefined) ?
LANA-H2B inh: 4; Keap1-Nrf2 PPI: -1; CAL PDZ FP-1: -1; CaV13 ICDI inh: -5; CAL PDZ FP-2: 57*; LANA DNA inh: -2

Results for c1ccc2nc(N3CCOCC3)c(N3CCCC3)nc2c1 ?
Keap1-Nrf2 PPI: 0; CAL PDZ FP-1: 9; CaV13 ICDI inh: -6; CAL PDZ FP-2: 71*; LANA DNA inh: 10

What do the screens show for `CC1CCCCN1Cc1c(O)ccc2c(=O)c(-c3nc4ccccc4s3)coc12` (centres undefined)?
LANA-H2B inh: -1; Keap1-Nrf2 PPI: -5; CAL PDZ FP-1: -3; CaV13 ICDI inh: 44*; CAL PDZ FP-2: -2; LANA DNA inh: 2

How did COC(=O)CC#C[C@H](C)[C@@H](NS(=O)(=O)c1ccc(C)cc1)C1CCCCC1 do in these assays?
CaV13 ICDI inh: -4

How did NS(=O)(=O)c1ccc(CCNc2ccn3nc(-c4ccc(OCCN5CCOCC5)cc4)cc3n2)cc1 do in these assays?
CaV13 ICDI inh: -4

What do the screens show for `CCOc1ccc2nc3cc(N=Nc4ccc(N)nc4N)ccc3c(N)c2c1`?
Keap1-Nrf2 PPI: 5; CAL PDZ FP-1: 56*; CAL PDZ FP-2: 10; LANA DNA inh: 0

How did Cc1c(NC(=O)C(C)N(c2ccccc2)S(C)(=O)=O)c(=O)n(-c2ccccc2)n1C (centres undefined) do in these assays?
LANA-H2B inh: 40*; Keap1-Nrf2 PPI: 2; CAL PDZ FP-1: 0; CaV13 ICDI inh: -4; CAL PDZ FP-2: -5; LANA DNA inh: 3

What do the screens show for `CCNC(=O)C1CCCN(C(=O)c2cnc3ccccc3n2)CC1` (centres undefined)?
CaV13 ICDI inh: -10

Results for Cc1cc(Br)cn2c(Cc3ccccc3C(F)(F)F)c(-c3cccc(Cl)c3)nc12 ?
CaV13 ICDI inh: -10

Results for CCn1nnnc1SCC(=O)N1CCCCC1 ?
Keap1-Nrf2 PPI: -3; CAL PDZ FP-1: -3; CaV13 ICDI inh: -6; CAL PDZ FP-2: -4; LANA DNA inh: -1

What do the screens show for `COc1cc(C(=O)Nc2ccc(NC(=O)c3ccccc3)nc2)cc(OC)c1OC`?
LANA-H2B inh: 0; Keap1-Nrf2 PPI: 0; CAL PDZ FP-1: -4; CaV13 ICDI inh: -3; CAL PDZ FP-2: -5; LANA DNA inh: 2

Results for O=C(CSc1nc2nn(-c3ccccc3)c(=O)c-2c2n1CCCCC2)Nc1ccc(OC(F)F)cc1 ?
LANA-H2B inh: 3; Keap1-Nrf2 PPI: 4; CAL PDZ FP-1: 5; CaV13 ICDI inh: -6; CAL PDZ FP-2: 127*; LANA DNA inh: 0

What do the screens show for `C=CCOC(=O)c1cc(-c2ccc(/C=C3\C(=O)NC(=O)C(C#N)=C3C)o2)ccc1Cl`?
Keap1-Nrf2 PPI: 3; CAL PDZ FP-1: 0; CaV13 ICDI inh: -5; CAL PDZ FP-2: -5; LANA DNA inh: 81*

How did CCOc1ccc(C(=O)Nc2ccc(S(=O)(=O)N3CCN(C)CC3)cc2)cc1 do in these assays?
LANA-H2B inh: 15*; Keap1-Nrf2 PPI: 0; CAL PDZ FP-1: -2; CaV13 ICDI inh: -5; CAL PDZ FP-2: 1; LANA DNA inh: 10
